# From ChEMBL document CHEMBL2163264, “Identification and synthesis of substituted pyrrolo[2,3-d]pyrimidines as novel firefly luciferase inhibitors” (Bioorg Med Chem, 2012)
# Calls of active or inactive are those of the source. No cut-off for these calls is given here.
# Target: Luciferin 4-monooxygenase (Photinus pyralis) (UniProt P08659)
# Assay: Uncompetitive inhibition of Photinus pyralis luciferase using 50 uM D-luciferin as substrate after 20 mins by Lineweaver-Burk plot in presence of 25 to 500 uM ATP
# Summary of the method: (§1)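 ATP-dependence kinetics: 32 nM P. pyralis luciferase in pH 7.8 glycine-Tris/EDTA/MgSO4 buffer, preincubated 20 min with inhibitor in the dark at room temperature. ATP varied 25–500 µM with D-luciferin fixed at 50 µM, read by bioluminescence. Double-reciprocal plots were examined. Apparent Km and Vmax came from nonlinear Michaelis–Menten fitting. Three independent assays in triplicate.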
# Sequence of Luciferin 4-monooxygenase (Photinus pyralis) (P08659 whole entry): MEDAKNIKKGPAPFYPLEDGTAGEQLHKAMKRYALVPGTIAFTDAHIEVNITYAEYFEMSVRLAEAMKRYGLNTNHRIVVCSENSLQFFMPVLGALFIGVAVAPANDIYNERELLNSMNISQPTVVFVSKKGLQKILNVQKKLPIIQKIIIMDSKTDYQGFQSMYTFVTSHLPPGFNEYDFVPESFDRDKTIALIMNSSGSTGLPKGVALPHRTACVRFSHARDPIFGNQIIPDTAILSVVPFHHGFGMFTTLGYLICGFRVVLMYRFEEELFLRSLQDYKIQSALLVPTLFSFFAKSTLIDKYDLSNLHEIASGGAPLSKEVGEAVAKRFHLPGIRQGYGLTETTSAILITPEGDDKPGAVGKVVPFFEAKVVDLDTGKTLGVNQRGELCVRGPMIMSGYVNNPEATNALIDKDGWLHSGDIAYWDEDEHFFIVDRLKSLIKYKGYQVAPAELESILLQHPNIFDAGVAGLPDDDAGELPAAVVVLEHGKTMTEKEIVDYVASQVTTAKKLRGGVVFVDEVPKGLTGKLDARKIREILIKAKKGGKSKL
row,inhibition,SMILES
1,Active,CC(C)n1ccc2c(Oc3ccc(N)cc3)ncnc21

# Target: T1, Luciferin 4-monooxygenase (Photinus pyralis, UniProt P08659)
# Assay: Uncompetitive inhibition of Photinus pyralis luciferase using 50 uM D-luciferin as substrate after 20 mins by nonlinear regression analysis in presence of 25 to 500 uM ATP
# Summary of the method: as §1
# T1 sequence (P08659 whole entry): as above
row,Ki [nM],SMILES
1,340,CC(C)n1ccc2c(Oc3ccc(N)cc3)ncnc21

# Target: T1, Luciferin 4-monooxygenase
# Assay: Competitive inhibition of Photinus pyralis luciferase using 3.125 to 200 uM D-luciferin as substrate after 20 mins by Michaelis-Menten plot in presence of 250 uM ATP
# Summary of the method: (§2)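 Photinus pyralis firefly luciferase (32 nM) in buffer A (1 M glycine-Tris, 10 mM EDTA, 100 mM MgSO4, pH 7.8) preincubated with inhibitor or buffer 20 min in the dark at room temperature. D-luciferin varied 3.125–200 µM with ATP fixed at 250 µM. Luminescence read. Apparent Km and Vmax from nonlinear Michaelis–Menten fit. Three independent assays in triplicate.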
row,Ki [nM],SMILES
1,1430,CC(C)n1ccc2c(Oc3ccc(N)cc3)ncnc21

# Target: T1, Luciferin 4-monooxygenase
# Assay: Mixed-type inhibition of Photinus pyralis luciferase using D-luciferin as substrate after 20 mins by Michaelis-Menten plot
# Summary of the method: as §2
row,Ki [nM],SMILES
1,220,CC(C)n1ccc2c(Oc3ccc(N)cc3)ncnc21

# Target: Luciferin 4-monooxygenase (Photinus pyralis) (UniProt P08659)
# Assay: Mixed-type inhibition of Photinus pyralis luciferase using D-luciferin as substrate at 10 uM after 20 mins by bioluminescence assay
row,SMILES,inhibition [%]
1,COc1ccc(Cn2ccc3c(Oc4ccc(N)cc4)ncnc32)cc1,26
2,CC(C)n1ccc2c(Oc3ccc(N)cc3)nc(S(C)(=O)=O)nc21,9
3,Nc1ccc(Oc2ncnc3c2ccn3Cc2ccccc2)cc1,46
4,Cn1ccc2c(Oc3ccc(N)cc3)ncnc21,48
5,NC(=O)Cn1ccc2c(Oc3ccc(N)cc3)ncnc21,21
6,Nc1ccc(Oc2ncnc3c2ccn3Cc2ccc(C(F)(F)F)cc2)cc1,7

# More lines, now with the values ahead:
row,inhibition [%],SMILES
1,31,CSc1nc(Oc2ccc(N)cc2)c2ccn(C(C)C)c2n1
2,33,CCOC(=O)Cn1ccc2c(Oc3ccc(N)cc3)ncnc21
3,19,Nc1ccc(Oc2ncnc3[nH]ccc23)cc1

# Target: T1, Luciferin 4-monooxygenase
# Assay: Mixed-type inhibition of Photinus pyralis luciferase using D-luciferin as substrate after 20 mins by bioluminescence assay
# Summary of the method: as §2
row,SMILES,IC50 [nM]
1,CC(C)CCn1ccc2c(Oc3ccc(N)cc3)ncnc21,6460
2,CC(C)n1ccc2c(Oc3ccccc3N)ncnc21,7300
3,CC(C)n1ccc2c(Oc3ccc(N)cc3)ncnc21,360
4,CC(C)(C)Cn1ccc2c(Oc3ccc(N)cc3)ncnc21,80
5,C=C=Cn1ccc2c(Oc3ccc(N)cc3)ncnc21,9430
6,CC(C)=CCn1ccc2c(Oc3ccc(N)cc3)ncnc21,7530
7,C=C(C)Cn1ccc2c(Oc3ccc(N)cc3)ncnc21,120
8,C=CCn1ccc2c(Oc3ccc(N)cc3)ncnc21,2240
9,CC(C)Cn1ccc2c(Oc3ccc(N)cc3)ncnc21,310
10,C=C(C)Cn1ccc2c(Oc3ccc(N(C)C)cc3)ncnc21,90
11,CNc1ccc(Oc2ncnc3c2ccn3CC(C)(C)C)cc1,70

# Further lines, results first:
row,IC50 [nM],SMILES
1,60,C=C(C)Cn1ccc2c(Oc3ccc(NC)cc3)ncnc21
2,10800,CC(C)n1ccc2c(Oc3ccc(N)cc3)nc(N)nc21
3,290,Nc1ccc(Oc2ncnc3c2ccn3C2CCCC2)cc1
4,120,CN(C)c1ccc(Oc2ncnc3c2ccn3CC(C)(C)C)cc1
5,3510,CCn1ccc2c(Oc3ccc(N)cc3)ncnc21
6,180,CC(C)n1ccc2c(Oc3ccc(N(C)C)cc3)ncnc21
7,130,CNc1ccc(Oc2ncnc3c2ccn3C(C)C)cc1
8,14700,CC(C)n1ccc2c(Oc3cccc(N)c3)ncnc21
